Published values pooled from the literature.
Compare with care: the assays were run in different laboratories.
Target: Cytochrome P450 2C9 (CYP2C9, Homo sapiens, UniProt P11712)
Observed: enzyme activity
Action: inhibitor

SMILES	test	test system	setting	measurement	value
O=C(NCCN1CCCC1)c1cc(-c2ccc(CN3CCOCC3)cc2)nc2ccc(F)cc12	–	human, liver microsomes	–	IC50	> 100 µM
COc1ccn2c(Nc3ccccc3F)c(-c3ccncn3)nc2c1	–	–	–	IC50	0.41 µM
CCc1cc(/C(C)=N/OCc2ccc(C3CCCCC3)c(C(F)(F)F)c2)ccc1CN1CC(C(=O)O)C1	–	human, liver microsomes	20 min	IC50	~1.3 µM
Ic1ccc(CSCn2ccnc2)cc1	–	MFC	30 min, pH 7.4	IC50	0.155 µM
Nc1nc(N)c2nc(CNc3ccc(C(=O)c4ccccc4)cc3)cnc2n1	luciferase	–	–	IC50	25.1 µM
C=CC(=O)Nc1cc(Nc2nccc(Nc3cc(Cl)c(F)cc3C(C)(C)O)n2)c(OC)cc1N1CC[C@@H](N(C)C)C1	–	human, liver microsomes	–	IC50	> 30 µM
Cc1ccc2nc(-c3ccccc3)c(CNc3ccc(F)cc3)n2c1	–	–	–	IC50	0.41 µM
COc1ccc2c(Cc3ccccc3F)c3[n+](cc2c1OC)CCc1cc2c(cc1-3)OCO2	–	–	–	IC50	> 10 µM
C[C@H]1CN(c2n[nH]c3nc(N[C@H]4CC[C@H](NS(=O)(=O)CCC(F)(F)F)CC4)ncc23)CCO1	–	–	–	IC50	> 100 µM
CCCOC(=O)C1CCN(C(=O)c2ccc(N(C)Cc3cnc4nc(N)nc(N)c4n3)cc2)CC1	luciferase	–	–	IC50	5.5 µM
C[C@@H](c1ccc2nccn2c1)n1nnc2ncc(-c3cnn(C)c3)nc21	–	human, liver microsomes	pH 7.4	IC50	4.7 µM
COc1ccc2c(Cc3ccccc3F)c3n(c(=O)c2c1OC)CCc1cc2c(cc1-3)OCO2	–	–	–	IC50	> 10 µM
Cc1cc(C)c2c(c1)[C@@H](N(Cc1cc(C(F)(F)F)cc(C(F)(F)F)c1)c1nnn(C)n1)CCCN2C[C@H]1CC[C@H](C(=O)O)CC1	–	human, liver microsomes	pH 7.4	Ki	0.57 µM
Nc1nc(N)c2nc(CNc3ccc(C(=O)NCCc4ccccc4)cc3)cnc2n1	luciferase	–	–	IC50	18.6 µM
Cc1cc2c(F)c(Oc3ncnn4cc(OC[C@@H](C)O)c(C)c34)ccc2[nH]1	fluorescence	–	15 min	IC50	1.39 µM
